From PubChem
Sampled rows, rich in hits. Any-hit rate of the full collection: about 2.2%.
MCL1-BIM inh: inhibitors of human MCL1 binding to BIM-BH3 peptide | GST-MCL1 / FITC-Bim-BH3 fluorescence polarization | AID 2057 | 320,000 tested, 0.68% active | Q07820 | inhibition, % at 10.9 µM;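 active = inhibition above the mean inhibition of all tested compounds plus 3 SD, set per campaign, cut at about 40% in these data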;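 note: 0% = DMSO wells and 100% = unlabeled Bim-BH3 peptide control; higher means more loss of mP so more displacement of Bim peptide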
Target sequence (Q07820 whole entry, looked up): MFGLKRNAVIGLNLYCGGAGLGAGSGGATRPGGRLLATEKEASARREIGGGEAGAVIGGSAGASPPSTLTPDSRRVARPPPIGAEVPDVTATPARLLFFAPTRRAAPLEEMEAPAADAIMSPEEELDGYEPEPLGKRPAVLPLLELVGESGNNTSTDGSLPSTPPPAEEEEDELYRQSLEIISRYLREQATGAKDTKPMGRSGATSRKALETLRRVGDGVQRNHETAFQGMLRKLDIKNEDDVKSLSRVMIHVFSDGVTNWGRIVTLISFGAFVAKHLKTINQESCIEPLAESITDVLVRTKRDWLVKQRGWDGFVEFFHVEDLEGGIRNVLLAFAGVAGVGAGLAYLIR
Mcl-1 Bim block: human Bim-Mcl-1 interaction inhibition; Q07820; inhibition, % at 10 µM; Bead-based flow cytometry, Bim peptide-Mcl-1 binding; 190,000 tested, 0.1% active; in the data active = inhibition above about 40%;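 note: 0% = no compound tracer wells and 100% = peptide blocker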
RBBP9 inh: human RBBP9 hydrolase inhibition; O75884; recombinant RBBP9, FP-Rh probe fluorescence polarization; inhibition, % at 7.94 µM; 220,000 tested, 0.2% active;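 active = inhibition above the campaign mean of all tested compounds plus 3 SD, cut at about 14% in these data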;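 note: plate controls were DMSO wells with RBBP9 for no effect and wells lacking RBBP9 protein for full effect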
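System: RBBP9 protein | Quantity: 2.5 µM RBBP9 dispensing solution, before mixing | Reagent: FP-Rh probe, 375 nM dispensing solution | Timing: Enzyme-compound preincubation 30 min, then probe labeling 45 min, 25 °C | Measured by: Fluorescence polarization | Read-out: % inhibition | Replication: One well per compound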
EBV gp42 block: inhibitors of Epstein-Barr virus glycoprotein 42. inhibition, % (tested at 21.74 µM). Fluorescence polarization binding assay, mP read-out. 220,000 tested, 0.42% active. AID 1085; in the data active = inhibition above about 50%
Target sequence (Q1HVG2 whole entry, looked up): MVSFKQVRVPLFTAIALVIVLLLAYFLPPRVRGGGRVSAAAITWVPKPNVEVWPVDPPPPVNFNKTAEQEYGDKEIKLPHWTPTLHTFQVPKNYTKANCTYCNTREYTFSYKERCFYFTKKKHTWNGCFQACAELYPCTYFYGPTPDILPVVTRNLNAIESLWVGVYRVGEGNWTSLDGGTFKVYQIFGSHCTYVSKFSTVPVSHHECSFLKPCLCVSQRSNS
Mcl1 Noxa PPI: Mcl-1/Noxa interaction inhibition; 220,000 tested, 1.5% active; AID 1022; inhibition, % at 21.7 µM; TR-FRET Mcl-1/Noxa peptide binding, 2 h;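 active = compounds that cut the protein-peptide binding signal by more than 50% relative to plate controls in a single-dose test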;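 note: His-tagged Mcl-1 with rhodamine Noxa BH3 peptide and terbium anti-His antibody; 0% = Mcl-1 plus Noxa peptide wells and 100% = peptide-only wells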
Mcl1-Bid inh: Mcl-1/Bid interaction inhibition | Q07820 | TR-FRET Mcl-1/Bid-Dy647 peptide binding, 1536-well | inhibition, % at 21.7 µM | 220,000 tested, 0.97% active;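 active = compounds that cut the binding signal by more than half at the single screening dose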;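 note: His-tagged Mcl-1 with europium anti-His antibody binding Bid BH3 peptide; 0% = Mcl-1 plus peptide wells and 100% = peptide-only wells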
BCLXL inh confirm: Bcl-xL (human) inhibition, MCL1 counter-screen confirmation | shares compounds with MCL1-BIM inh | GST-Bcl-xL / FITC-Bim BH3 peptide FP binding | inhibition, % at 10.9 µM | 1,700 tested, 54% active | AID 2166;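 active = inhibition above a cutoff equal to the mean inhibition of all tested compounds plus 3 SD, cut at about 30% in these data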;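 note: 0% = DMSO wells and 100% = unlabeled Bim BH3 control peptide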
MCL1 inh confirm: MCL1-BIM-BH3 interaction inhibition, confirmation; shares compounds with MCL1-BIM inh; GST-MCL1 / FITC-Bim-BH3 fluorescence polarization; AID 2168; 1,700 tested, 61% active; inhibition, % at 10.9 µM;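 active = inhibition above the average of all tested compounds plus 3 SD, cut at about 40% in these data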;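 note: 0% = DMSO wells and 100% = unlabeled Bim-BH3 control peptide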
Active calls of the source: *; . = not tested or not shown; + = active, no number.

SMILES	MCL1-BIM inh	Mcl-1 Bim block	RBBP9 inh	EBV gp42 block	Mcl1 Noxa PPI	Mcl1-Bid inh	BCLXL inh confirm	MCL1 inh confirm
CC1CCCCN1S(=O)(=O)c1ccc(S(=O)(=O)N2CCCC2)cc1 (configuration not stated)	3.1	.	.	.	.	.	.	.
COc1ccc(C(=O)N2CCn3c(C)ccc3C2C)cc1 (configuration not stated)	49.2*	-2.0	-1.9	8.9	-1.0	-88.4	12.3	10.8
CC1CC(C)CN(S(=O)(=O)c2ccc3oc(=O)ccc3c2)C1 (configuration not stated)	-1.2	.	.	.	.	.	.	.
COc1ccc(NC(=O)C2Cc3ccccc3CN2C(=O)c2ccccc2)cn1 (configuration not stated)	76.7*	-3.0	1.1	64.2*	1.2	-28.0	75.2*	93.0*
O=C(NCc1ccc2c(c1)OCO2)c1cc2c(s1)CSC2	2.5	-2.0	-5.1	-11.8	21.3	-25.2	.	.
COc1ccc(NC(=O)c2sc3nc(-c4cccnc4)ccc3c2N)cc1	111.9*	.	-3.0	84.5*	42.6	52.3*	113.0*	137.2*
Nc1n[nH]c2cc(=O)n(-c3cccc(C(F)(F)F)c3)nc12	60.4*	0.0	-1.5	28.3	-4.1	-8.0	38.2*	53.7*
CCOC(=O)NC1(Nc2ccc(C)cc2)Oc2ccccc2O1	58.0*	0.0	-3.1	5.4	10.9	-37.0	41.1*	46.0*
CC(=O)C(Cc1ccccc1)NC(=O)COC(=O)CCN1C(=O)C2CC=CCC2C1=O (configuration not stated)	-8.7	.	.	.	.	.	.	.
C/C(=N\NC(=O)c1ccc(O)cc1)c1ccc2c(c1)Nc1ccccc1S2	-6.8	-3.0	-7.5	-16.3	49.7	-20.8	.	.
c1ccc(-c2cn3nc4c(nc3n2)CCCC4)cc1	130.0*	1.0	-5.4	63.4*	17.6	-7.7	77.6*	97.4*
CCC(C)NCCOc1ccc(C(C)(C)c2ccccc2)cc1 (configuration not stated)	2.4	-3.0	-7.5	-1.6	32.1	26.0	.	.
COc1ccc(-c2nn(-c3ccccc3)cc2/C=C2/SC(=S)N(Cc3ccco3)C2=O)c(C)c1	13.4	-2.0	-7.4	-31.2	21.6	-17.0	.	.
CN(C)/C=C1\SC(=S)N(c2ccc(Br)cc2)C1=O	175.9*	.	-38.7	9.9	28.7	-28.4	+	+
O=C(c1ccco1)N1CCN(Cc2ccccc2Br)CC1	2.0	.	.	.	.	.	.	.
CC1CCCCN1CC(=O)Nc1ccc2c(c1)OCO2 (configuration not stated)	-6.8	.	.	.	.	.	.	.
Cc1ccccc1CN(C)Cc1cc(=O)oc2c(C)c(C)ccc12	63.7*	.	.	.	.	.	11.8	6.8
O=C1/C(=C/c2ccccc2)Nc2ccccc21	56.8*	0.0	3.3	-21.8	15.8	-25.8	56.5*	81.8*
CCn1c(SC(C)C(=O)O)nc2sc3c(c2c1=O)CCC3 (configuration not stated)	44.2*	-1.0	0.7	51.6*	67.4*	-58.0	15.4	51.7*
COC(=O)CCC(=O)OC1(C)C(=O)C=C2C=C(C3CC3)N(C3CC3)C=C2C1=O (configuration not stated)	28.6	.	.	15.9	20.1	-105.8	.	.
O=C(O)c1nn(CC(=O)N2CCN(S(=O)(=O)c3ccc(Cl)cc3)CC2)c(=O)c2ccccc12	2.1	.	-3.8	-18.0	1.9	1.6	.	.
Cc1cccc(N2CSC3=C(C#N)C(c4ccc(C)o4)CC(=O)N3C2)c1 (configuration not stated)	54.4*	-11.0	-1.4	25.1	107.5*	70.9*	4.7	34.7
CCC(C(=O)NC(C)(C)C)N(Cc1ccco1)C(=O)CNS(=O)(=O)c1ccc(OC)cc1 (configuration not stated)	7.1	.	.	.	.	.	.	.
Cc1c(NC=C(C#N)C#N)c(=O)n(-c2ccccc2)n1C	74.9*	-2.0	-3.7	-5.8	5.3	-43.6	11.3	19.2
COc1cc(/C=C/C(=O)c2ccc(NS(=O)(=O)c3ccc(C)cc3)cc2)ccc1OC(F)F	8.5	-2.0	-16.3	-0.9	16.8	-0.5	.	.
SMILES	MCL1-BIM inh	Mcl-1 Bim block	RBBP9 inh	EBV gp42 block	Mcl1 Noxa PPI	Mcl1-Bid inh	BCLXL inh confirm	MCL1 inh confirm
O=C1CC(NN2CCCCC2)C(=O)N1c1ccccc1 (configuration not stated)	2.7	2.0	-2.1	-10.8	-0.3	-34.4	.	.
N#Cc1ccc(Oc2ccc(S(=O)(=O)N3CCOCC3)cn2)cc1	5.0	.	.	.	.	.	.	.
CCOc1ccc(NC(=O)c2ccc(Cl)c(NC(=O)c3ccco3)c2)cc1	11.0	.	.	.	.	.	.	.
CSc1cccc(NC(=O)C2CCCN(S(=O)(=O)c3cccs3)C2)c1 (configuration not stated)	10.0	.	.	.	.	.	.	.
N#CCN(CC#N)C(=O)C1c2ccccc2Oc2ccccc21	+	.	.	.	.	.	6.0	10.5
CCc1ccc(N2CC(C(=O)OCc3nc4ccsc4c(=O)[nH]3)CC2=O)cc1 (configuration not stated)	40.5*	.	.	.	.	.	32.9*	48.9*
Cc1ccc(-n2[nH]c(C)c(C=Nc3ccc4[nH]c(=O)[nH]c4c3)c2=O)cc1C	116.8*	2.0	1.4	23.3	12.0	-6.7	102.6*	129.5*
COc1cccc(/C=N/NC(=O)c2cc3cc([N+](=O)[O-])ccc3s2)c1O	45.3*	6.0	-3.9	-10.9	67.7*	84.5*	20.2	90.2*
Cc1c(NCc2nc3ccccc3[nH]2)c(=O)n(-c2ccccc2)n1C	54.6*	0.0	2.9	-12.4	-28.4	-58.0	41.2*	55.0*
Nc1cc2c3c(cccc3c1)C(=O)N(CCN1CCCC1)C2=O	144.8*	.	6.5	94.6*	-57.4	-21.2	98.7*	131.7*
CCCc1nc(SCC(=O)N2CCCCCC2)c2c(=O)n(C)c(=O)n(C)c2n1	1.3	.	.	.	.	.	.	.
CCCn1c(SCC(=O)OCC)nc(C(F)(F)F)cc1=O	0.9	0.0	-1.0	-12.2	19.1	-3.0	.	.
O=C(Nc1cccc(S(=O)(=O)Nc2ccc(Cl)cc2)c1)c1ccc[n+]([O-])c1	1.0	.	-6.5	-5.1	3.6	-1.3	.	.
COc1ccc(-c2onc3ccc(Br)cc23)cc1	131.8*	-1.0	-5.3	127.4*	9.5	-19.5	111.3*	133.9*
NS(=O)(=O)c1ccc(CNC(=O)c2cc(-c3cccnc3)nc3ccc(Br)cc23)cc1	51.0*	.	.	.	.	.	4.9	-3.3
CC(=O)n1cc([C@H]2C=C(C(=O)N3CCN(Cc4ccccc4)CC3)O[C@@H](OCCCCO)C2)c2ccccc21	70.5*	-1.0	-12.8	-13.6	-21.4	3.3	14.7	23.2
C=CCn1c(CSc2ccccc2[N+](=O)[O-])n[nH]c1=S	45.5*	.	.	.	.	.	28.0	46.2*
Cc1nn(-c2ccc(F)cc2)c(Cl)c1C(=O)NCC1CCCO1 (configuration not stated)	-1.2	.	.	.	.	.	.	.
CCC(C)Sc1ccc(-c2nc3ccc(C)cn3c2NC2CCCCC2)cc1 (configuration not stated)	48.0*	.	.	.	.	.	18.4	16.4
